Test results as given in ChEMBL document CHEMBL1129750, “Bicyclic N-hydroxyurea inhibitors of 5-lipoxygenase: pharmacodynamic, pharmacokinetic, and in vitro metabolic studies characterizing N-hydroxy-N-(2,3-dihydro-6-(phenylmethoxy)-3-benzofuranyl)urea” (J Med Chem, 1996).
The source made the active and inactive calls. The rule behind the calls is not given here.

Assays:
Mus musculus [1] = assay: Maximum inhibition of LTB4 at dose 6 mg/kg in mouse; type: functional
Mus musculus [2] = assay: Percentage inhibition of LTB4 after 6 hr at dose 6 mg/kg in mouse; type: functional
Mus musculus [3] = organism: Mus musculus; assay: Inhibition of Leukotriene formation in mouse adoptive peritoneal anaphylaxis assay ex vivo; type: functional
Homo sapiens = organism: Homo sapiens; assay: Compound was tested to inhibit Leukotriene formation in A-23187-stimulated human whole blood using LTB4 specific RIA in vitro; type: functional
Procedure, shortened: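 Human whole blood stimulated with A23187; LTB4 measured by specific radioimmunoassay. IC50 with 95% confidence limits from linear regression.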

Mus musculus [4] = assay: Compound was tested to inhibit Leukotriene formation in mouse sensitized with 1BD8 cells after 7 hr of compound administration, activity expressed as percent of control; type: functional; set-up: concentration or dose not given beside the values
Mus musculus [5] = organism: Mus musculus; assay: Compound was tested to inhibit Leukotriene formation in A-23187-stimulated mouse whole blood using […] ex vivo; type: functional
Mus musculus [6] = organism: Mus musculus; assay: Compound was tested to inhibit Leukotriene formation in A-23187-stimulated mouse whole blood using […] ex vivo, activity expressed as percent of control; NS=No Stastistical Significance; type: functional, organism-based
[7] = biological target: T1, Polyunsaturated fatty acid 5-lipoxygenase (Rattus norvegicus, UniProt P12527); assay: Inhibitory activity against rat 5-lipoxygenase by using continuous oxygen consumption assay.
T1 sequence (P12527 whole entry): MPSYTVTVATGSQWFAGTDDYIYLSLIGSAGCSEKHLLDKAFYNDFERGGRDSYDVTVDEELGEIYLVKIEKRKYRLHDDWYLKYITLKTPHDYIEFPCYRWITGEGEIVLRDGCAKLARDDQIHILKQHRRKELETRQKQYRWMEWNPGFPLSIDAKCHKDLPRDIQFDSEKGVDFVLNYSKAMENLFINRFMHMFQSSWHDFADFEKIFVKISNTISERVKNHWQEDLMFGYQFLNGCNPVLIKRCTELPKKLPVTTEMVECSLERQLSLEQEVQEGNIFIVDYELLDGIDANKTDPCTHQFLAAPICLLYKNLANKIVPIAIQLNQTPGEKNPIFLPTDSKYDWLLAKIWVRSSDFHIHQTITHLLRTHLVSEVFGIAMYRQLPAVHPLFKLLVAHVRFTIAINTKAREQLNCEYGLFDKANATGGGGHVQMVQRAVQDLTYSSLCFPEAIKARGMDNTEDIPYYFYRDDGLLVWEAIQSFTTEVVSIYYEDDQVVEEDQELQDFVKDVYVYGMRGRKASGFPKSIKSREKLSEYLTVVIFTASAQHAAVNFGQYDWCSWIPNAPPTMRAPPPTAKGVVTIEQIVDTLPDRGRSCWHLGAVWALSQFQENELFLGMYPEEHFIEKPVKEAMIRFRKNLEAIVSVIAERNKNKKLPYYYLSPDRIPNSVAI
Procedure, shortened: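 Semipurified cytosolic 5-LO from rat basophilic leukemia (RBL-1) cells; continuous oxygen-electrode assay of oxygen consumption; IC50.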

[8] = Compound was administered intravenously in mouse to evaluate plasma clearance values; type: ADME, organism-based; conditions: iv, read-out: Clp
Procedure, shortened: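 Male CD-1 mice given 0.5 mg/kg IV by lateral tail vein over 5–10 s, in ethanol/propylene glycol 30:70 v/v; N = 3 per time point with terminal sampling under ether. Plasma HPLC, LOQ 0.05 μg/mL. Mean concentration per time point before noncompartmental analysis. Half-life from slope of log-concentration profile; CLp = dose/AUC.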

[9] = Compound was administered intravenously in monkey to evaluate plasma clearance values; type: ADME, organism-based; conditions: simiiformes, plasma, iv; read-out: Clp
Procedure, shortened: (§1)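 IV infusion over 15 min via saphenous (monkey) or cephalic (dog) vein catheter, 1–1.4 mg/kg in 7.5% (w/v) aqueous (2-hydroxypropyl)-β-cyclodextrin; male cynomolgus monkeys and beagle dogs, N = 3. Chilled plasma analysed by HPLC. Noncompartmental parameters were estimated per animal and then averaged. CLp = dose/AUC, with AUC by linear/log-linear trapezoidal rule.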

Canis familiaris = assay: Compound was administered intravenously in dog to evaluate plasma clearance values; type: ADME, organism-based, Canis lupus familiaris; conditions: in vivo, iv; procedure, shortened: as §1
[10] = biological target: T2, Polyunsaturated fatty acid 5-lipoxygenase (Mus musculus) (UniProt P48999); assay: Inhibition of leukotriene formation in A-23187-stimulated mouse whole blood using […] ex vivo, activity expressed as percent of control.; type: functional, tissue-based; set-up: scale not given: the % may be the effect or the level left
T2 sequence (whole entry): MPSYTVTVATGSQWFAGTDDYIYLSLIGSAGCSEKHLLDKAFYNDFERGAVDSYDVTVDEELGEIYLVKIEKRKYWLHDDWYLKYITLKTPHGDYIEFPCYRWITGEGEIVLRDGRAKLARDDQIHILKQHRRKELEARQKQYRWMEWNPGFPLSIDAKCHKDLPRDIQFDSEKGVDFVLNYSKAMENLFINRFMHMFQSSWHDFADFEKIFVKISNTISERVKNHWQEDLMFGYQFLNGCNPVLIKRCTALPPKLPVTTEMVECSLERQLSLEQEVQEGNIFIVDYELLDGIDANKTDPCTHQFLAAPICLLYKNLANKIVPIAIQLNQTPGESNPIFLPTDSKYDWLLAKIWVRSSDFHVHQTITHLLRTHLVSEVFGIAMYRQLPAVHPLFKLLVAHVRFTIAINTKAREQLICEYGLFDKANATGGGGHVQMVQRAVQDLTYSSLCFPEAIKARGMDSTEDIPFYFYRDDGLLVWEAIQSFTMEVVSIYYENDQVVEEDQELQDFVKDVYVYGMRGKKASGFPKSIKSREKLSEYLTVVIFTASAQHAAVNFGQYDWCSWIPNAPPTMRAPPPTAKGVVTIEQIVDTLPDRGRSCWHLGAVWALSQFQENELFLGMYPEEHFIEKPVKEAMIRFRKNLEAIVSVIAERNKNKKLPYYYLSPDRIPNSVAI

Mus musculus [11] = organism: Mus musculus; assay: Percentage inhibition of LTB4 formation after 6 hr in mouse; type: functional
Mus musculus [12] = assay: Maximum inhibition of LTB4 formation at dose 15 mg/kg in mouse; type: functional
[13] = Mus musculus, Blood, read-out: ED50

Row | Compound | IC50 [7] [nM] | Activity [10] [%] | further results
1 | NC(=O)N(O)C1COc2cc(OCc3ccccc3)ccc21 (stereo in doubt; 1a) |  |  | Max inhibition (Mus musculus [1]): 91; inhibition in vivo at 6 mg/kg (Mus musculus [2]): 87%; ED50 (Mus musculus [3]; Mus musculus): 3.9 mg/kg; IC50 (Homo sapiens): 4300 nM; Activity (Mus musculus [4]): -55%; ED50 (Mus musculus [5]): 3.9 mg/kg
2 | NC(=O)N(O)C1COc2cc(OCc3ccccc3)ccc21 (single isomer, unassigned; (+)) |  |  | clearance [8]: 8.6 mL/min; clearance [9]: 6.1 mL/min; Clp (Canis familiaris): 3.5 mL/min; ED50 (Mus musculus [5]): 0.9 mg/kg
3 | NC(=O)N(O)C1CCCc2c(OCc3ccccc3)cccc21 (configuration not stated) | 910 | -44 | 
4 | NC(=O)N(O)C1CCCc2cc(-c3ccccc3)ccc21 (configuration not stated) | 3000 | -52 | 
5 | NC(=O)N(O)C1CCc2cc(OCc3ccccc3)ccc21 (stereo in doubt; 2a) | 780 |  | ED50 (Mus musculus [3]; Mus musculus): 4 mg/kg; Activity (Mus musculus [4]): -31%; ED50 (Mus musculus [5]; [13]): 2.6 mg/kg
6 | NC(=O)N(O)C1CCn2c1cc1cc(OCc3ccccc3)ccc12 (configuration not stated) | 650 | -68 | ED50 (Mus musculus [3]): 1.8 mg/kg; Activity (Mus musculus [4]): -8%; ED50 (Mus musculus [5]; [13]): 1.8 mg/kg
7 | NC(=O)N(O)C1CCCc2cc(OCc3ccccc3)ccc21 (single isomer, unassigned; (+)) | 760 |  | 
8 | NC(=O)N(O)C1CCCc2cc(OCc3ccc4ccccc4c3)ccc21 (configuration not stated) | 500 |  | Activity (Mus musculus [6]): inactive
9 | Cc1c2n(c3ccc(Oc4ccccc4)cc13)CCC2N(O)C(N)=O (configuration not stated) |  | -26 | 
10 | NC(=O)N(O)C1CCCc2cc(OCc3ccccc3)ccc21 (stereo in doubt; 3a) [listing 1 of 2 here] |  | -67 | 
11 | NC(=O)N(O)C1CCCc2cc(OCc3ccccc3)ccc21 (stereo in doubt; 3a) [listing 2 of 2 here] | 1800 |  | Inhibition (Mus musculus [11]): 67%; Max inhibition (Mus musculus [12]): 61; ED50 (Mus musculus [5]; [13]): 9.9 mg/kg

Continued, in another order:

Row | IC50 [7] [nM] | Activity [10] [%] | Compound | further results
12 | 1000 |  | NC(=O)N(O)C1CCCc2ccc(OCc3ccccc3)cc21 (configuration not stated) | Activity (Mus musculus [6]): inactive
13 | 29000 | -30 | NC(=O)N(O)C1CCCc2ccccc21 (configuration not stated) | 
14 | 5600 |  | NC(=O)N(O)C1CCCc2c1ccc1ccccc21 (configuration not stated) | 
15 | 2200 | -70 | NC(=O)N(O)C1CCCc2cc(OCc3ccc(Cl)cc3)ccc21 (configuration not stated) | ED50 (Mus musculus [3]; Mus musculus): 4.5 mg/kg; Activity (Mus musculus [4]): 0%; ED50 (Mus musculus [5]; [13]): 4.5 mg/kg
16 | 1300 |  | NC(=O)N(O)C1CCn2c1cc1cc(Cl)ccc12 (configuration not stated) | 
17 | 520 | -58 | NC(=O)N(O)C1CCn2c1cc1cc(Oc3ccccc3)ccc12 (configuration not stated) | 
18 | 3300 | -56 | NC(=O)N(O)C1COc2cc(Oc3ccccc3)ccc21 (configuration not stated) | 
19 | 4200 |  | NC(=O)N(O)C1COc2c1ccc1ccccc21 (configuration not stated) | 
20 | 2700 | -73 | COc1ccc(COc2ccc3c(c2)OCC3N(O)C(N)=O)cc1 (configuration not stated) | ED50 (Mus musculus [5]; [13]): 9.8 mg/kg
21 |  | 0.9 | NC(=O)N(O)C1CCc2cc(OCc3ccccc3)ccc21 (stereo in doubt; (-)2a) | 
